{
  "source": "ChEMBL document CHEMBL5030538",
  "about": "(J Med Chem, 2021)",
  "key": {"[1]": {"system": "HREC", "test": "Antimigratory activity against VEGF-A stimulated HREC assessed as wound closure at 5 uM in presence of PTZ measured after 48 hrs by wound closure assay", "format": "functional, tissue-based", "conditions": "Homo sapiens", "how_it_was_run": "(§1)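 Primary HREC grown to confluence were scratched to make a 1 mm wound and washed with PBS. They were then incubated 48 h at 37 °C in complete medium with 80 ng/mL VEGF-A and 5 μM compound, alone or with 2 μM PTZ or 2 μM AC927. Wounds were photographed by phase contrast at 0, 24 and 48 h, and closure taken as the distance both fronts moved into the wound. Mean ± SEM of three independent experiments, three wells each.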"}, "[2]": {"system": "HREC", "test": "Antimigratory activity against VEGF-A stimulated HREC assessed as inhibition of cell motility at 5 uM in presence of AC927 measured after 48 hrs by wound closure assay", "format": "functional", "conditions": "Homo sapiens", "how_it_was_run": "as §1"}, "[3]": {"system": "HREC", "test": "Antimigratory activity against VEGF-A stimulated HREC assessed as wound closure at 5 uM measured after 48 hrs by wound closure assay", "format": "functional, tissue-based", "conditions": "Homo sapiens", "how_it_was_run": "as §1"}, "[4]": {"system": "HREC", "test": "Antiangiogenic activity against HREC cells assessed as inhibition of tube formation measured after 24 hrs by matrigel based tube formation assay", "format": "functional, cell-based", "conditions": "Homo sapiens"}, "[5]": {"test": "Displacement of [3H]-DTG from sigma 2 receptor in guinea pig brain membranes after 120 mins by microbeta scintillation counting method"}, "[6]": {"test": "Antiangiogenic activity against VEGF-A stimulated human retinal endothelial cell assessed as cell proliferation measured after 48 hrs by crystal violet assay", "format": "functional", "conditions": "HREC", "how_it_was_run": "(§2)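 They were then treated at 5 μM with or without 80 ng/mL VEGF-A, with DMSO as vehicle. Cells were PBS-washed, fixed in 4% paraformaldehyde, stained with 0.5% crystal violet in 20% methanol, extracted with 10% acetic acid and read at 570/590 nm. Proliferation is given as % of vehicle; triplicate.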"}, "[7]": {"test": "Antiangiogenic activity against VEGF-A stimulated human retinal endothelial cell assessed as cell proliferation measured after 24 hrs by crystal violet assay", "format": "functional", "conditions": "HREC", "how_it_was_run": "as §2"}, "[8]": {"test": "Antiangiogenic activity against VEGF-A stimulated Human endothelial cell assessed as cell proliferation measured after 72 hrs by crystal violet assay", "format": "functional, tissue-based"}, "[9]": {"test": "Antiproliferative activity against VEGF-A stimulated human retinal endothelial cell assessed as reduction in cell viability measured after 72 hrs by MTT assay", "format": "functional", "conditions": "HREC"}, "[10]": {"test": "Antiproliferative activity against VEGF-A stimulated human retinal endothelial cell assessed as reduction in cell viability measured after 48 hrs by MTT assay", "format": "functional", "conditions": "HREC"}, "[11]": {"test": "Antiproliferative activity against VEGF-A stimulated human retinal endothelial cell assessed as reduction in cell viability measured after 24 hrs by MTT assay", "format": "functional", "conditions": "HREC"}},
  "note": "Calls of active or inactive are those of the source. The calls are words filed in the database; no cut-off is given here.",
  "data": [
    {"smiles": "CCCC(CCC)C(=O)O[C@H](CCCN1CCC(O)(c2ccc(Cl)cc2)CC1)c1ccc(F)cc1", "values": [
      {"measurement": "Activity", "setting": "[1]", "result": "inactive"},
      {"measurement": "Activity", "setting": "[2]", "result": "inactive"},
      {"measurement": "Activity", "setting": "[3]", "result": "Active"},
      {"measurement": "Activity", "setting": "[4]", "result": "Active"}
    ]},
    {"smiles": "O[C@H](CCCN1CCC(O)(c2ccc(Cl)cc2)CC1)c1ccc(F)cc1", "values": [
      {"measurement": "Ki", "setting": "[5]", "result": 0.032, "unit": "µM"}
    ]},
    {"smiles": "CCCC(CCC)C(=O)O[C@@H](CCCN1CCC(O)(c2ccc(Cl)cc2)CC1)c1ccc(F)cc1", "values": [
      {"measurement": "Activity", "setting": "[2]", "result": "inactive"},
      {"measurement": "Activity", "setting": "[3]", "result": "Active"},
      {"measurement": "Activity", "setting": "[4]", "result": "Active"}
    ]},
    {"smiles": "CCCC(CCC)C(=O)OC(CCCN1CCC(O)(c2ccc(Cl)cc2)CC1)c1ccc(F)cc1", "note": "(racemic)", "values": [
      {"measurement": "Ki", "setting": "[5]", "result": 0.124, "unit": "µM"},
      {"measurement": "Activity", "setting": "[3]", "result": "Active"},
      {"measurement": "Activity", "setting": "[4]", "result": "Active"}
    ]},
    {"smiles": "CCCC(CCC)C(=O)O", "note": "[VALPROIC ACID]", "values": [
      {"measurement": "IC50", "setting": "[6]", "result": 1450, "unit": "µM"},
      {"measurement": "IC50", "setting": "[7]", "result": 1230, "unit": "µM"},
      {"measurement": "IC50", "setting": "[8]", "result": 1380, "unit": "µM"}
    ]},
    {"smiles": "OC(CCCN1CCC(O)(c2ccc(Cl)cc2)CC1)c1ccc(F)cc1", "note": "(racemic) [HYDROXYHALOPERIDOL]", "values": [
      {"measurement": "IC50", "setting": "[6]", "result": 129, "unit": "µM"},
      {"measurement": "IC50", "setting": "[9]", "result": 69, "unit": "µM"},
      {"measurement": "IC50", "setting": "[8]", "result": 69.2, "unit": "µM"},
      {"measurement": "IC50", "setting": "[10]", "result": 128, "unit": "µM"},
      {"measurement": "IC50", "setting": "[11]", "result": "> 200", "unit": "µM"}
    ]}
  ]
}
